29 compounds from ChEMBL document CHEMBL5247673, “Discovery of Small Molecules Targeting the Frameshifting Element RNA in SARS-CoV-2 Viral Genome” (ACS Med Chem Lett, 2023) can be followed below.

In data set [1] the test system is Severe acute respiratory syndrome coronavirus 2. Description: Binding affinity to 5'-CY5-labelled SARS-CoV-2 frameshift element RNA by SPR analysis. Put shortly:
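Single-concentration SPR at 100 μM compound over immobilized FSE RNA, with the lead compound as positive control.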
In general terms: Surface plasmon resonance follows binding to a sensor surface in real time, without labels.

For data set [2] the test system is unchanged. Description: Binding affinity to 5'-CY5-labelled SARS-CoV-2 frameshift element RNA by MST analysis. Put shortly:
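Single-concentration MST screen against 5′-Cy5-labelled FSE RNA at 100 μM compound. A hit required an MST shift greater than 3SD of the DMSO signal, with the lead compound as positive control.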

The nature of data set [3]: Cytotoxicity against human MCF7 cells assessed as cell viability at 50 uM measured after 48 hrs by Cell-titer Glo luminescent assay relative to control. It counts as toxicity, cell-based. Particulars: read-out: Activity. The method, boiled down: (§1)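 MCF-7 cell viability after 48 h compound exposure.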
For data set [4], the system named is Reticulocyte. Description: Binding affinity to wild-type Rous sarcoma virus frameshift element RNA pseudoknot sequence transfected with Renilla/Firefly luciferase in rabbit reticulocyte lysate assessed as frameshifting by measuring ratio of renilla/firefly luminescence by dual-luciferase reporter assay. The data set is classed as subcellular. The method, boiled down:
(§2)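 In vitro frameshifting reporter with the SARS-CoV-2 or RSV pseudoknot placed between Renilla (0 frame) and firefly (−1 frame) luciferases. Frameshifting was the luminescence ratio. Frameshifting and translation were normalized to WT plus DMSO. Controls were a 5′ stop codon, a 3′ stop codon and a same-frame construct. Data are mean ± SD, n = 3.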
A general note: Reporter assays use an easily measured gene product as a stand-in for the process of interest.

For data set [5], the system named is Reticulocyte. Description: Binding affinity to wild-type Rous sarcoma virus frameshift element RNA pseudoknot sequence transfected with Renilla/Firefly luciferase in rabbit reticulocyte lysate assessed as translation by measuring ratio of renilla luminescence by dual-luciferase reporter assay. The data set is classed as subcellular. Put shortly: as §2
For data set [6], the system named is Reticulocyte. Description: Binding affinity to wild-type SARS-CoV-2 frameshift element RNA pseudoknot sequence transfected with Renilla/Firefly luciferase in rabbit reticulocyte lysate assessed as translation by measuring ratio of renilla luminescence by dual-luciferase reporter assay. The data set is classed as subcellular. Conditions: Severe acute respiratory syndrome coronavirus 2. Put shortly:
as §2

Data set [7] deals with Reticulocyte. Briefly: Binding affinity to wild-type SARS-CoV-2 frameshift element RNA pseudoknot sequence transfected with Renilla/Firefly luciferase in rabbit reticulocyte lysate assessed as frameshifting by measuring ratio of renilla/firefly luminescence by dual-luciferase reporter assay. Particulars: Severe acute respiratory syndrome coronavirus 2. The data set is classed as subcellular. The method, boiled down: as §2

The nature of data set [8]: Binding affinity to 5'-biotin-labelled SARS-CoV-2 frameshift element RNA assessed as dissociation constant by SPR analysis. Also on record: species or system Severe acute respiratory syndrome coronavirus 2. The method, boiled down: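 5′-Biotin FSE RNA was captured on a streptavidin-coated SPR surface. Compound was injected at 15.6–1000 μM, and KD came from steady-state fitting to a 1:1 Langmuir model. Stoichiometry was estimated from Rmax and the molecular ratio.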

The subject of data set [9] is Severe acute respiratory syndrome coronavirus 2. Briefly: Binding affinity to 5'-CY5-labelled SARS-CoV-2 frameshift element RNA at 50 uM by MST analysis.
Data set [10] shares this test system. Description: Binding affinity to SARS-CoV-2 frameshift element RNA at 150 uM by water ligand observed gradient spectroscopic analysis. The method, boiled down: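 WaterLOGSY NMR of 150 μM compound, alone and with 5 μM unlabelled FSE RNA. N-methyl-L-valine served as internal non-binding control, and a phase inversion of ligand peaks was read as binding.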

Data set [11] has the same test system. Briefly: Binding affinity to SARS-CoV-2 frameshift element RNA assessed as thermal stability by measuring change in melting temperature of RNA by circular dichroism analysis. Put shortly: (§3)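 FSE RNA thermal melt with compound at 150 or 500 μM. Tm was taken from first-derivative melting curves and reported as ΔTm.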
For data set [12] the test system is unchanged. Description: Binding affinity to SARS-CoV-2 frameshift element RNA assessed as thermal stability by measuring change in melting temperature of RNA at 500 uM by circular dichroism analysis. Put shortly: as §3
The test system is the same in data set [13]. Description: Binding affinity to 5'-Cy5-labelled SARS-CoV-2 frameshift element RNA at 10 uM by microarray-based fluorescence analysis.
Data set [14] relates to MCF7. Description: Inhibition of programmed -1 ribosomal frameshifting in human MCF7 cells harboring pCherryGFP-Inframe-noFSE plasmid assessed as inhibition of GFP expression incubated for 30 mins by fluorescence microscopic analysis. The data set is classed as functional, cell-based. Put shortly: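 MCF-7 cells were treated with compound at various concentrations and transfected with an mCherry–FSE–GFP reporter: WT, a stop-codon negative control, or an in-frame no-FSE plasmid. GFP expression was the read-out, compared with a DMSO (0 μM) control. Data are mean ± SD of three independent experiments.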

Data set [15] deals with Severe acute respiratory syndrome coronavirus 2. Briefly: Binding affinity to SARS-CoV-2 frameshift element RNA assessed as thermal stability by measuring change in melting temperature of RNA at 150 uM by circular dichroism analysis. The method, boiled down: as §3
Background: CD spectra are sensitive to the conformation of chiral molecules.

The nature of data set [16]: Binding affinity to 5'-CY5-labelled SARS-CoV-2 frameshift element RNA assessed as dissociation constant by MST analysis. Also on record: species or system Severe acute respiratory syndrome coronavirus 2. The method, boiled down: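 MST titration of the compound (4.9–500 μM) into 5′-Cy5-labelled FSE RNA. KD was fitted from T-jump values.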
The subject of data set [17] is Reticulocyte. Description: Binding affinity to wild-type Rous sarcoma virus frameshift element RNA pseudoknot sequence transfected with Renilla/Firefly luciferase in rabbit reticulocyte lysate assessed as inhibition of translation by dual-luciferase reporter assay relative to control. It counts as subcellular. Conditions: concentration not given here. The method, boiled down:
as §2

Data set [18] relates to MCF7. Description: Cytotoxicity against human MCF7 cells assessed as reduction in cell viability upto 100 uM measured after 48 hrs by Cell-titer Glo luminescent assay. It counts as toxicity, cell-based. Conditions: mcf7, 48 h. The method, boiled down:
as §1

Data set [19] relates to Reticulocyte. Briefly: Binding affinity to wild-type Rous sarcoma virus frameshift element RNA pseudoknot sequence transfected with Renilla/Firefly luciferase in rabbit reticulocyte lysate assessed as reduction in frameshifting by dual-luciferase reporter assay relative to control. The data set is classed as subcellular. Also on record: scale not given: the % may be the effect or the level left. The method, boiled down: as §2

Data set [20] concerns Reticulocyte. Briefly: Binding affinity to wild-type SARS-CoV-2 frameshift element RNA pseudoknot sequence transfected with Renilla/Firefly luciferase in rabbit reticulocyte lysate assessed as reduction in frameshifting by dual-luciferase reporter assay relative to control. The data set is classed as subcellular. Conditions: Severe acute respiratory syndrome coronavirus 2. Details: scale not given: the % may be the effect or the level left. Put shortly:
as §2

The source made the active and inactive calls. The rule behind the calls is not given here.

`COc1ccc(-c2nc(N3CC(N4CCOCC4)C3)c3ccccc3n2)cc1`: the result in data set [1] was Active. The result in data set [2] was inactive.

For the compound `COc1ccc(-c2nc(NCCN3CCOCC3)c3cccc(OC)c3n2)cc1`, the outcome in data set [1] was Active. The result in data set [2] was inactive.

Take `COc1ccc(-c2nc(NCCN3CCOCC3)c3ccc([N+](=O)[O-])cc3n2)cc1`: the result in data set [1] and in data set [2] was inactive.

Consider `O=[N+]([O-])c1ccc(-c2nc(NCCN3CCOCC3)c3ccccc3n2)cc1`, for which the outcome in [1] and in [2] was inactive.

Regarding `COc1ccc(-c2nc(NCCN3CCOCC3)c3cc(OC)ccc3n2)cc1`, the viability at 48 h, 50 µM in data set [3] was found to be 95.6%. For the same compound, the Ratio with Reticulocyte [4] was determined as 1.13; in the data set on Reticulocyte [5], 0.82; in the data set with Reticulocyte [6] it was 0.98; with Reticulocyte [7], 0.98. Moreover, the outcome in data set [1] and in [2] was Active. Besides, the Kd in data set [8] was 60 µM.

In the case of `COc1ccc(-c2nc(NCCN3CCN(C)CC3)c3ccccc3n2)cc1`, the result in data set [1] and in data set [2] was Active.

`COc1ccccc1-c1nc(NCCN2CCOCC2)c2ccccc2n1`: in [1], the outcome was Active. In [2], the outcome was inactive.

For `CC#CCOc1ccc(-c2nc(NCCN3CCOCC3)c3ccccc3n2)cc1`, the result in data set [1] and in data set [2] was inactive.

Turning to `COc1ccc(-c2nc(NCCN3CCOCC3)c3cc([N+](=O)[O-])ccc3n2)cc1`, the result in [1] and in data set [2] was inactive.

Take `COc1ccc(-c2nc(NCCCN3CCC(N4CCCCC4)CC3)c3ccccc3n2)cc1`: the result in data set [9] and in data set [10] was inactive.

With `CCOC(=O)c1ccccc1NC(=O)N1CCCN(Cc2csc(C)n2)CC1`, the ΔTm in data set [11] was found to be 2.2 °C. Moreover, the Ratio in the data set with Reticulocyte [4] worked out at 1.13; in the data set with Reticulocyte [5], 0.96; in the data set on Reticulocyte [6], 1.01; in the data set with Reticulocyte [7], 1.02. The outcome in [2] was Active.

As for `COc1ccc(-c2nc(NCCN3CCOCC3)c3ccccc3n2)cc1`, in data set [3], the viability at 48 h, 50 µM stood at 91.6%. In addition, the ΔTm was -4.5 °C in data set [12] and -2.5 °C in [15]. Moreover, the result in data set [13], in data set [1], in data set [2] and in data set [10] was Active. Further, the Ratio in the data set with Reticulocyte [4] is 1.21; in the data set with Reticulocyte [5], 0.77; with Reticulocyte [6] it was 1.35; in the data set with Reticulocyte [7], 0.99. For the same compound, the inhibition result with MCF7 [14] was “inactive”. Besides, the Kd in [8] turned out to be 147 µM; in [16], 139 µM.

On to `COc1ccc(-c2nc(NCCS(=O)(=O)N3CCOCC3)c3ccccc3n2)cc1`, for which, in data set [1], the outcome was Active. Besides, in data set [2], the outcome was inactive.

As for `COc1ccc(-c2nc(NCCN3CCOCC3)c3cc(-c4ccc(N5CCOCC5)c(C)c4)ccc3n2)cc1`, the outcome in data set [1] was Active. Besides, the outcome in data set [2] was inactive.

Consider `CCOC(=O)c1cccc(Nc2nc(-c3cccnc3)nc3ccccc23)c1`, for which the result in data set [9] and in data set [10] was inactive.

With `COc1ccc(-c2nc(NCCN3CCOCC3)c3cc(-c4cn[nH]c4)ccc3n2)cc1`, in data set [1], the outcome was Active. In addition, the outcome in data set [2] was inactive.

`COc1ccc(-c2nc(NCCN3CCOCC3)c3ccc(-c4cn[nH]c4)cc3n2)cc1`: the result in [1] and in data set [2] was Active.

Turning to `COc1ccc(-c2nc(NCCN3CCOCC3)c3ccc(C(F)(F)F)cc3n2)cc1`, the outcome in [1] was inactive. Moreover, in data set [2], the result was Active.

`FC(F)(F)c1ccc(-c2nc(NCCN3CCOCC3)c3ccccc3n2)cc1`: in data set [1], the result was Active. The outcome in data set [2] was inactive.

In the case of `COc1ccc(F)cc1COc1ccc(-c2nc(NCCN3CCOCC3)c3ccccc3n2)cc1`, the outcome in data set [1] and in data set [2] was inactive.

For `COc1ccc(-c2nc(NCCN3CCOCC3)c3ccc(OC)cc3n2)cc1`, the result in data set [1] and in data set [2] was Active.

For `CCNCC1CCN(c2c(F)cc3c(=O)c(C(=O)O)cn(CC)c3c2F)C1` (stereo not drawn) [MERAFLOXACIN], the ΔTm in data set [11] was -3.7 °C. Besides, in the data set on Reticulocyte [17], the inhibition worked out at 30%. In addition, the Ratio with Reticulocyte [4] came to 0.59; in the data set with Reticulocyte [5] it was 0.7; in the data set on Reticulocyte [6] it was 0.9; in the data set on Reticulocyte [7], 0.21. The Activity entry in the data set on MCF7 [18] is “Non-Toxic”; in the data set on Reticulocyte [19], 41%; in the data set with Reticulocyte [20] it was 79%. Moreover, the result in data set [2] was Active.

`COc1ccc(-c2nc(NCCN3CCOCC3)c3c(OC)cccc3n2)cc1`: in [1], the outcome was Active. Moreover, in data set [2], the outcome was inactive.

Turning to `COc1ccc(-c2nc(NCCN3CCOCC3)c3cc(-c4ccc(S(N)(=O)=O)cc4)ccc3n2)cc1`, the result in data set [1] was Active. In addition, the outcome in data set [2] was inactive.

Regarding `CCN(CCN1CCOCC1)c1nc(-c2ccc(OC)cc2)nc2ccccc12`, the outcome in data set [1] was Active. Also, in data set [2], the result was inactive.

Turning to `COc1ccc(-c2nc(NCCN3CCOCC3)c3cc(OC)c(OC)cc3n2)cc1`, the outcome in data set [1] and in [2] was Active.

`COc1ccc(-c2nc(NCCN3CCOCC3)c3cc(C(F)(F)F)ccc3n2)cc1`: the outcome in [1] was inactive. The result in [2] was Active.

Turning to `COc1cccc(-c2nc(NCCN3CCOCC3)c3ccccc3n2)c1`, the outcome in data set [1] and in data set [2] was inactive.

`COc1ccc(-c2nc(NCCN3CCOCC3)c3ccc(-c4ccc(S(N)(=O)=O)cc4)cc3n2)cc1`: the outcome in data set [1] and in data set [2] was inactive.

Broadly, the Kd is the equilibrium constant for the complex coming apart. In general, ΔTm refers to the shift of the melting midpoint relative to a reference. One may read the inhibition as the percentage by which the read-out fell short of the control.
